System: MS2 coat protein
Assay: apparent Kd, MS2 coat protein; higher = weaker binding; RNA-MaP array; FMN 200 µM where present
Method in brief: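 Green signal from SNAP-549-labelled MS2 coat protein was normalised to red-channel RNA signal and to the median Fmax of control clusters. The protein was titrated from 0.7 or 1.5 nM, doubling to 3 µM, without and then with constant ligand, over designs transcribed by stalled E. coli RNA polymerase on Illumina sequencing-chip clusters, in 100 mM Tris-HCl pH 7.5, 80 mM KCl, 4 mM MgCl2, BSA, DTT, yeast tRNA and Tween-20. The apparent Kd is the median of filtered per-cluster binding-curve fits.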

[1] = designed as: OFF switch for flavin mononucleotide, no ligand
[2] = ligand present: flavin mononucleotide, designed as: OFF switch for flavin mononucleotide
[3] = designed as: ON switch for flavin mononucleotide, no ligand
[4] = ligand present: flavin mononucleotide, designed as: ON switch for flavin mononucleotide

Sequence	apparent Kd [1]	apparent Kd [2]	apparent Kd [3]	apparent Kd [4]
CCCAUGUUAGGAUAUAUGGAAGGGCGGACGGGCGCCCUUAGGUAGAAGGAACAUGAGGAUCACCCAUGUAAUAA	171 nM	161 nM		
CCCGACCAGAAGUCGGUACGGAGGAGAAGGCGCCUCCUGGGUCCACAUGAGGAUCACCCAUGUGGCGAGGAUAUCCUCAGUUUU	13.7 nM	119 nM		
CCCUACACCGAGAAGGGCACGUAUUGAAGAGGGUGCCAGGAACAUCACAUGAGGAUCACCCAUGUGCAGGAUAUCGGCAGGAAC	9.41 nM	19.9 nM		
CCGACCUUGGCAGGAUAUAGACUCGAAGUUGAUCCCGCCGGUGGAGACAUGAGGAUCACCCAUGUCUAGAAGGGCCAGUCGAAA	16.2 nM	72.9 nM		
CCGAGUGGCGUACAGGAUAUGUUGCAUGGAACAUGAGGAUCACCCAUGUAUUUGCUCCCGCAUACGCAGAAGGGUGCGUCCUGGG			142 nM	25.4 nM
CCGAUAAUGUAGGAUAUCGUAUCGGAAACGAUACGAGAAGGACAAACAUGAGGAUCACCCAUGUUCCUUAACGG	15.5 nM	16.5 nM		
CCGAUGUGGGUACAGGAUAUGUGGGCCUCCACAUGAGGAUCACCCAUGUCGGAGGCAAAGCGGCUACAGAAGGGUGCGAGCUCGA			11 nM	12.9 nM
CCGCUCGAAGGAUAUACAAUCCUCAGACUCUUCGACCAAAGACAUGAGGAUCACCCAUGUAGAAGGUCGGCGGA	13.3 nM	25.9 nM		
CCGGAAAUACAGGAUAUCGUAUCGGAUACGAUACGAGAAGGGUAUACAUGAGGAUCACCCAUGUGUCCUACCGG	25.1 nM	32 nM		
CCGGAAAUGCAGGAUAUCGUAUCGGAUACGAUACGAGAAGGGUAUACAUGAGGAUCACCCAUGUGUCCUACCGG	18.4 nM	22.1 nM		
CCGGCCGCCGUGAGGAUAUGCCCGCGCGCCCGCGGGCAGAAGGCACAUGAGGAUCACCCAUGUCCCGCGGCACC	13.8 nM	15.7 nM		
CCGGCUUAGUAGGAUAUCAGAGUCGAAAGACUCUGAGAAGGACUAACAUGAGGAUCACCCAUGUGUCCUACCGG	15.9 nM	36 nM		
CCGGUUUAGGAGGAUAUAGGAGUCGAUAGACACCUAGAAGGCCUAACAUGAGGAUCACCCAUGUGACCUACCGG	51.1 nM	177 nM		
CCGUAGCAAGGAUAUACAUGAGGAUCACCCAUGUGUGUCAGUGUGGGUAGACAUUAAUGUAGAAGGUGCGACUG	64.8 nM	161 nM		
CCGUUACAUGAGGAUCACCCAUGUGAGGAUAUCGAUGUGACUGGCAGCGUGCGGGACUCGAGAAGGCACUUGGC	74.6 nM	58.5 nM		
CCUAAACAUGAGGAUCACCCAUGUCAGGAUAUGGACCGUCUGGUGAAAUUCAGCUGGACCAGAAGGGACGUGGA	32.2 nM	45.5 nM		
CCUAGUUGGUAAGGAUAUCCUACACUAUUCUGACCCGUGCAAGCUACAUGAGGAUCACCCAUGUGGGAGAAGGUGCGUCAACAU	10.1 nM	10.2 nM		
CCUAUGUGAGGAUAUAGCCACAUUACGAAUAAGUAGUGUGGCUAGAAGGUACAUGAGGAUCACCCAUGUAUGGG	167 nM	84.1 nM		
CCUAUGUGAGGAUAUGGUGUUGGCCACAGGGAAAAGGUCCUCCAGAAGGCACAUGAGGAUCACCCAUGUCGUGG	116 nM	127 nM		
CCUCCACAGGAGGAUAUCAUCAAACUAUUGUGAUGAGAAGGCCUGACAUGAGGAUCACCCAUGUUAUCGUGAUG	56 nM	185 nM		
CCUCCACAUGAGGAUCACCCAUGUCAGGAUAUCGUGUGUUUUUUUUCGGUCUUGCGUGCGAGAAGGGACGUCUU	35.6 nM	39.4 nM		
CCUCGUCACAUUAACAUGAGGAUCACCCAUGUCAAAAGACAUGAGGAUAUGCAUCCUAAUUGGAUGCAGAAGGCAUGGACGAGG			474 nM	36.5 nM
CCUCUACAUGAGGAUCACCCAUGUGAGGAUAUAUGCCCAUUACGCCAAGAGCGUGAUGAUAGAAGGCACAGGGU	22 nM	72.7 nM		
CCUCUGUCCGAGGAUAUGAGGUUAACGUGACCGUCAGAAGGCGGAACAUGAGGAUCACCCAUGUUUUGCGCAUG	44.2 nM	68 nM		
CCUGGCUUAGGAUAUACAGGAUCCGGGAACCCGGAAGUGAAACAUGAGGAUCACCCAUGUAGAAGGAAGAAAGC	28.8 nM	16.5 nM		
CCUUGACAUGAGGAUCACCCAUGUGAGGAUAUGAUGCGAUCGUCGAAAGACGAUAGCAUCAGAAGGCACAUAUG	23.4 nM	95.7 nM		
CCUUUCCGAGGAUAUACAUGAGGAUCACCCAUGUGAUCCUAAGGCUGAUCAAGCCUAUGUAGAAGGCGCAAAUC	133 nM	182 nM		
CCUUUGAAGAUCCUAAAUUUCGACAUGAGGAUCACCCAUGUGCAGGAUAUCGUGCCAGUGAUGUACGAGAAGGGCAGUCUCUGC	49 nM	53.5 nM		
